In ChEMBL document CHEMBL1250541, “20-Aminosteroids as a novel class of selective and complete androgen receptor antagonists and inhibitors of prostate cancer cell growth” (Bioorg Med Chem, 2010):
The source made the active and inactive calls. The calls are words filed in the database; no cut-off is given here.

Assays:
[1] = test system: Androgen receptor (Homo sapiens), P10275 [T878A]; assay: Agonist activity at human androgen receptor T877A mutant expressed in human CV1 cells assessed as induction of receptor-mediated transactivation by MMTV-luciferase reporter gene assay; type: functional, cell-based; settings: CV-1
Androgen receptor (Homo sapiens), P10275 [T878A], sequence (P10275 whole entry T878A): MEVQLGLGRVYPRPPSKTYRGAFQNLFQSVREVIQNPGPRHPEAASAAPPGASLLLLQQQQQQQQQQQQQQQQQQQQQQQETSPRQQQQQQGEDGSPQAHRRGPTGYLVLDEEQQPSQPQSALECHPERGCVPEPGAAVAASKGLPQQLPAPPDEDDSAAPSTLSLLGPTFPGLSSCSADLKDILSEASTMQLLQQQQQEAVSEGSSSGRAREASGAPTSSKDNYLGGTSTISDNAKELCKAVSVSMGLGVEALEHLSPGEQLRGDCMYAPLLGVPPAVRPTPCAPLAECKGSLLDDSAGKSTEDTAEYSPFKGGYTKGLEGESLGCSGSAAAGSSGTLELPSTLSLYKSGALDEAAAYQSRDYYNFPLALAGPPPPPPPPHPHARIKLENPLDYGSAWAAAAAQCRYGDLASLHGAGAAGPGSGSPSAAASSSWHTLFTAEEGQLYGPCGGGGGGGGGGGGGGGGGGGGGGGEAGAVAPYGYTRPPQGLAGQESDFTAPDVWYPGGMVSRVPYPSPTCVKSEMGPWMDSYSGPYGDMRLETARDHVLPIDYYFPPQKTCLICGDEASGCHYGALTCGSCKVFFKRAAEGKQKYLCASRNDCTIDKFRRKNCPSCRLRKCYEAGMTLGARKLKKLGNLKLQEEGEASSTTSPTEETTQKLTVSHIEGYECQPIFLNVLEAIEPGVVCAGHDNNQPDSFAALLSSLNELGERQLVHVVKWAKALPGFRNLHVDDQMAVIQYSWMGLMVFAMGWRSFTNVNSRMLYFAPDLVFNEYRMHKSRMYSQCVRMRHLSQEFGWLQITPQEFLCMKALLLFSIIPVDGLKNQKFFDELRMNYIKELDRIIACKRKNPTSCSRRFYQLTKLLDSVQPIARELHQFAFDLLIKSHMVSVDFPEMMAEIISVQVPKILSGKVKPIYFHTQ
Procedure, shortened: (§1)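 CV1 cells seeded at 1.2 × 10⁵ per well in DMEM with 5% charcoal-stripped serum, CaPO₄-transfected 18 h later with MMTV-luciferase reporter, human AR (wild type or T877A) expression vector and CMV-β-galactosidase control. After 24 h, medium was replaced with compounds alone or R1881. Cells were harvested 96 h later. Luciferase was normalized to β-gal (RLU). Duplicates, repeated at least twice.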

[2] = target: T1, Androgen receptor (Homo sapiens) (UniProt P10275); assay: Agonist activity at human androgen receptor expressed in human CV1 cells assessed as induction of receptor-mediated transactivation by MMTV-luciferase reporter gene assay; type: functional, cell-based; settings: CV-1; procedure, shortened: as §1
T1 sequence (whole entry): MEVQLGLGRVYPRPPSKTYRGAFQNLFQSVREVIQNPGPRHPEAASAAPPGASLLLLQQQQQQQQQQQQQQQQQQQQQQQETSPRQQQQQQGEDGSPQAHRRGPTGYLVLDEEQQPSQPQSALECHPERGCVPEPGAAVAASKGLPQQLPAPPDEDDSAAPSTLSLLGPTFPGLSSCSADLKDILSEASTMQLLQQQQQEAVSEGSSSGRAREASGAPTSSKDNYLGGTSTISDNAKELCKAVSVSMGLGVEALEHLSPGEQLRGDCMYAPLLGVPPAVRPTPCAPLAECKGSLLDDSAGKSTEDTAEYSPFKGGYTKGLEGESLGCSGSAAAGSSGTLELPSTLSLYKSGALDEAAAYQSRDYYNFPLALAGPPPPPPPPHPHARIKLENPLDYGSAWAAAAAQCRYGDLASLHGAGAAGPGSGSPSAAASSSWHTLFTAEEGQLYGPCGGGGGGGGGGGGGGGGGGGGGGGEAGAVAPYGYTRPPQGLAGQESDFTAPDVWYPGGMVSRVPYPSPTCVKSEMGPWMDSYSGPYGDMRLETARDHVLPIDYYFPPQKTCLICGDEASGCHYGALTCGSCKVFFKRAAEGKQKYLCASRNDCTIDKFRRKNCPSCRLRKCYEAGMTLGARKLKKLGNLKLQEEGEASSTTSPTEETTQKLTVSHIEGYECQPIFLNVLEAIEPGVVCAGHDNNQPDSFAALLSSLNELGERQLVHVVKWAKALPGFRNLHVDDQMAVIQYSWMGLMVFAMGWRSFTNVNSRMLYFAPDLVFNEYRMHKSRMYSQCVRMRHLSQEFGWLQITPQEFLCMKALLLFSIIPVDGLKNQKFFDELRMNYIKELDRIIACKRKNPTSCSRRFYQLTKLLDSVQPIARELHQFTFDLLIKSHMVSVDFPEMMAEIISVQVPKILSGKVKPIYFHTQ

PC-3 = assay: Cytotoxicity against human PC3 cells after 2 days; type: functional, cell-based
Procedure, shortened: (§2)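 Cells seeded in triplicate in 6-well plates at 25 × 10³ (LNCaP) or 5 × 10³ (PC3) per well in medium with 5% FCS. After 2 days they were treated with DMSO or compounds, with medium and compound renewed every second/third day. Cells were counted on the indicated days and normalized to day 0. Atraric acid served as positive control.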

[3] = test system: Androgen receptor (Homo sapiens), P10275 [T878A]; assay: Antagonist activity at human androgen receptor T877A mutant expressed in human CV1 cells assessed as inhibition of receptor-mediated transactivation at 1 uM by MMTV-luciferase reporter gene assay; type: functional, cell-based; settings: CV-1
Procedure, shortened: (§3)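 CV1 cells in DMEM with 5% charcoal-stripped serum, transfected by CaPO₄ with MMTV-luciferase, wild-type or T877A human AR vector and CMV-β-galactosidase. Compounds were added together with the agonist R1881 24 h post-transfection. After a further 96 h, luciferase was read and normalized to β-gal activity as RLU. Duplicates, repeated at least twice. NBBS antagonist and DMSO served as controls.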

LNCaP [4] = assay: Induction of senescence in human LNCAP cells assessed as beta galactosidase activity after 3 days; type: functional, cell-based
LNCaP [5] = assay: Cytotoxicity against human LNCAP cells at 10 uM after 2 days; type: functional, cell-based; procedure, shortened: as §2
[6] = target: T1, Androgen receptor (Homo sapiens); assay: Antagonist activity at human androgen receptor expressed in human CV1 cells assessed as inhibition of receptor-mediated transactivation at 1 uM by MMTV-luciferase reporter gene assay; type: functional, cell-based; settings: CV-1; procedure, shortened: as §3
[7] = target: T1, Androgen receptor (Homo sapiens); assay: Antagonist activity at human androgen receptor in human LNCAP cells assessed as inhibition of PSA mRNA expression by RT-PCR; type: functional, cell-based
Procedure, shortened: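 LNCaP cells treated with or without androgens plus compounds at 10 µM. DMSO-treated cells served as control. PSA mRNA was normalized to beta-actin expression.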

Androgen receptor = target: T2, Androgen receptor (Homo sapiens, UniProt P10275); assay: Antagonist activity at human androgen receptor expressed in human CV1 cells assessed as inhibition of receptor-mediated transactivation by MMTV-luciferase reporter gene assay; type: functional, cell-based, CV-1
T2 sequence (P10275 whole entry): T1 sequence (whole entry)

[8] = test system: Androgen receptor (Homo sapiens), P10275 [T878A]; assay: Antagonist activity at human androgen receptor T877A mutant expressed in human CV1 cells assessed as inhibition of receptor-mediated transactivation by MMTV-luciferase reporter gene assay; type: functional, cell-based; settings: CV-1; procedure, shortened: as §3

Row | Structure (SMILES) | Activity [1] | Activity [2] | IC50 (Androgen receptor) | further results
1 | C[C@]12CC[C@H]3[C@@H](CC=C4C[C@@H](O)CC[C@@]43C)[C@@H]1CC[C@@H]2[C@]1(C)CC=CC(=O)N1 | inactive | inactive | 3000 nM | Activity (PC-3): inactive; Activity [3]: Active; Activity (LNCaP [4]): Active; Activity (LNCaP [5]): Active; Activity [6]: Active; Activity [7]: Active
2 | COC(=O)c1c(C)cc(O)c(C)c1O | – | – | – | Activity (LNCaP [5]): Active
3 | C[C@]12CC[C@H]3[C@@H](CCC4=CC(=O)CC[C@@]43C)[C@@H]1CC[C@@H]2[C@]1(C)CC=CC(=O)N1 | – | inactive | 500 nM | –
4 | C[C@]12CC[C@H]3[C@@H](CC=C4C[C@@H](O)CC[C@@]43C)[C@@H]1CC[C@@H]2[C@@]1(C)CC=CC(=O)N1 | inactive | inactive | 2000 nM | Activity [7]: Active; Activity [8]: Active

Continued, in another order:

Row | Activity [1] | Activity [2] | IC50 (Androgen receptor) | Structure (SMILES) | further results
5 | Active | inactive | – | C=CC[C@](C)(N)[C@H]1CC[C@H]2[C@@H]3CC=C4C[C@@H](O)CC[C@]4(C)[C@H]3CC[C@@]21C | –
6 | – | inactive | – | C[C@]12CC[C@H]3[C@@H](CC=C4C[C@@H](O)CC[C@@]43C)[C@@H]1CC[C@@H]2[C@](C)(N)Cc1ccccc1 | –
7 | Active | inactive | – | C=CC[C@@](C)(N)[C@H]1CC[C@H]2[C@@H]3CC=C4C[C@@H](O)CC[C@]4(C)[C@H]3CC[C@@]21C | –
8 | Active | inactive | – | C=CC(C)[C@@](C)(N)[C@H]1CC[C@H]2[C@@H]3CC=C4C[C@@H](O)CC[C@]4(C)[C@H]3CC[C@@]21C (some centres undefined) | –
